According to ChEMBL document CHEMBL3232844, “Synthesis and structure activity relationships of schweinfurthin indoles” (2014):

Experiments:
Assay type in all cases: functional
NCI-H460 = test: Cytotoxicity against human NCI-H460 cells
In short: (§1)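 Tested in a 60-cell-line human tumor panel screen; the read-out is growth inhibition, reported as GI50 for each cell line.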

IGROV-1 = test: Cytotoxicity against human IGROV1 cells; in short: as §1
PC-3 = test: Cytotoxicity against human PC3 cells; in short: as §1
A498 = test: Cytotoxicity against human A498 cells; in short: as §1
[1] = Cytotoxicity against human OVCAR3 cells; in short: as §1
HCT-116 = test: Cytotoxicity against human HCT116 cells; in short: as §1
HL-60(TB) = test: Cytotoxicity against human HL-60(TB) cells
In short: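 Tested within the NCI 60-cell-line screen, with GI50 as the read-out. Values are the average of two independent experiments. The lowest concentration tested was 10 nM.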

SN12C = test: Cytotoxicity against human SN12C cells; in short: as §1
[2] = Cytotoxicity against human UACC257 cells
In short: (§2)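 Cell line run as part of the 60-cell-line screening panel; growth inhibition was reported as a GI50 for each line.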

BT-549 = test: Cytotoxicity against human BT549 cells; in short: as §1
SK-MEL-5 = test: Cytotoxicity against human SK-MEL-5 cells; in short: as §1
M14 = test: Cytotoxicity against human M14 cells; in short: as §1
NCI-H23 = test: Cytotoxicity against human NCI-H23 cells; in short: as §1
NCI-H226 = test: Cytotoxicity against human NCI-H226 cells; in short: as §1
[3] = Cytotoxicity against human EKVX cells; in short: as §1
[4] = Cytotoxicity against human NCI-ADR-RES cells; in short: as §1
[5] = Cytotoxicity against human HCT15 cells; in short: as §1
[6] = Cytotoxicity against human OVCAR4 cells; in short: as §1
NCI-H322M = test: Cytotoxicity against human NCI-H322M cells; in short: as §1
T47D = test: Cytotoxicity against human T47D cells; in short: as §2
MDA-MB-231 = test: Cytotoxicity against human MDA-MB-231 cells; in short: as §1
K562 = test: Cytotoxicity against human K562 cells; in short: as §1
SF-295 = test: Cytotoxicity against human SF295 cells; in short: as §1
RXF 393 = test: Cytotoxicity against human RXF393 cells; in short: as §1
LOX IMVI = test: Cytotoxicity against human LOXIMVI cells; in short: as §1
MDA-MB-435 = test: Cytotoxicity against human MDA-MB-435 cells; in short: as §1
ACHN = test: Cytotoxicity against human ACHN cells; in short: as §1
MDA-MB-468 = test: Cytotoxicity against human MDA-MB-468 cells; in short: as §1
[7] = Cytotoxicity against human UACC62 cells; in short: as §2
COLO 205 = test: Cytotoxicity against human COLO205 cells; in short: as §1
[8] = Cytotoxicity against human UO31 cells; in short: as §2
SF-539 = test: Cytotoxicity against human SF539 cells; in short: as §1
SNB-75 = test: Cytotoxicity against human SNB75 cells; in short: as §2
HT-29 = test: Cytotoxicity against human HT-29 cells; in short: as §1
A549 = test: Cytotoxicity against human A549 cells; in short: as §1
MCF7 = test: Cytotoxicity against human MCF7 cells; in short: as §1
SK-MEL-2 = test: Cytotoxicity against human SK-MEL-2 cells; in short: as §1
CCRF-CEM = test: Cytotoxicity against human CCRF-CEM cells
U-251 = test: Cytotoxicity against human U251 cells; in short: as §2
786-0 = test: Cytotoxicity against human 786-0 cells; in short: as §1
MOLT-4 = test: Cytotoxicity against human MOLT4 cells; in short: as §1
SK-OV-3 = test: Cytotoxicity against human SKOV3 cells; in short: as §1
CAKI-1 = test: Cytotoxicity against human Caki1 cells; in short: as §1
[9] = read-out: pLC50 (the source's name) (converted)

COc1cc(/C=C/c2cc(OC)c3ccn(C)c3c2)cc2c1O[C@]1(C)CC[C@@H](O)C(C)(C)[C@H]1C2
GI50 (NCI-H460): 1.07 µM | CC50 (NCI-H460; [9]): 61.7 µM | TGI (NCI-H460; read-out: pTGI (converted)): 12 µM | GI50 (IGROV-1): 2.24 µM | CC50 (IGROV-1; [9]): 95.5 µM | TGI (IGROV-1; read-out: pTGI (converted)): 45.7 µM | GI50 (PC-3): 0.692 µM | LC50 (PC-3): > 100 µM | TGI (PC-3; read-out: pTGI (converted)): 83.2 µM | GI50 (A498): 0.407 µM | CC50 (A498; [9]): > 100 µM | TGI (A498; read-out: pTGI (converted)): 8.13 µM | GI50 ([1]; OVCAR-3): 6.46 µM | CC50 ([1]; OVCAR-3, read-out: pLC50 (the source's name) (converted)): 57.5 µM | TGI ([1]; OVCAR-3, read-out: pTGI (converted)): 23.4 µM | GI50 (HCT-116): 1.23 µM | CC50 (HCT-116; [9]): 51.3 µM | TGI (HCT-116; read-out: pTGI (converted)): 15.1 µM | GI50 (HL-60(TB)): 1.2 µM | CC50 (HL-60(TB); [9]): > 100 µM | TGI (HL-60(TB); read-out: pTGI (converted)): 38.9 µM | GI50 (SN12C): 6.03 µM | LC50 (SN12C): > 100 µM | TGI (SN12C; read-out: pTGI (converted)): > 100 µM | GI50 ([2]; UACC-257): 2.45 µM | CC50 ([2]; UACC-257, read-out: pLC50 (the source's name) (converted)): > 100 µM | TGI ([2]; UACC-257, read-out: pTGI (converted)): 35.5 µM | GI50 (BT-549): 2.82 µM | CC50 (BT-549; [9]): > 100 µM | TGI (BT-549; read-out: pTGI (converted)): 30.9 µM | GI50 (SK-MEL-5): 0.513 µM | CC50 (SK-MEL-5; [9]): 2.24 µM | TGI (SK-MEL-5; read-out: pTGI (converted)): 1.07 µM | GI50 (M14): 0.575 µM | CC50 (M14; [9]): 45.7 µM | TGI (M14; read-out: pTGI (converted)): 16.6 µM | GI50 (NCI-H23): 2.69 µM | CC50 (NCI-H23; [9]): > 100 µM | TGI (NCI-H23; read-out: pTGI (converted)): 57.5 µM | GI50 (NCI-H226): 6.03 µM | TGI (NCI-H226; read-out: pTGI (converted)): > 100 µM | GI50 [3]: 1.58 µM | TGI ([3]; read-out: pTGI (converted)): 49 µM | GI50 [4]: 6.46 µM | CC50 [4, 9]: > 100 µM | TGI ([4]; read-out: pTGI (converted)): > 100 µM | GI50 ([5]; HCT-15): 1.15 µM | CC50 ([5]; HCT-15, read-out: pLC50 (the source's name) (converted)): 64.6 µM | TGI ([5]; HCT-15, read-out: pTGI (converted)): 6.31 µM | GI50 ([6]; OVCAR-4): 3.89 µM | CC50 ([6]; OVCAR-4, read-out: pLC50 (the source's name) (converted)): > 100 µM | GI50 (NCI-H322M): 18.2 µM | CC50 (NCI-H322M; [9]): > 100 µM | TGI (NCI-H322M; read-out: pTGI (converted)): > 100 µM | GI50 (T47D): 4.37 µM | CC50 (T47D; [9]): > 100 µM | TGI (T47D; read-out: pTGI (converted)): 38.9 µM | GI50 (MDA-MB-231): 1.48 µM | LC50 (MDA-MB-231): > 100 µM | TGI (MDA-MB-231; read-out: pTGI (converted)): 33.9 µM | GI50 (K562): 1 µM | CC50 (K562; [9]): > 100 µM | TGI (K562; read-out: pTGI (converted)): 33.1 µM | GI50 (SF-295; read-out: GI50): 0.17 µM | GI50 (SF-295; read-out: pGI50 (converted)): 0.17 µM | CC50 (SF-295; [9]): 7.08 µM | TGI (SF-295; read-out: pTGI (converted)): 0.537 µM | GI50 (RXF 393): 0.0447 µM | LC50 (RXF 393): 4.27 µM | TGI (RXF 393; read-out: pTGI (converted)): 0.275 µM | GI50 (LOX IMVI): 1.62 µM | CC50 (LOX IMVI; [9]): 79.4 µM | TGI (LOX IMVI; read-out: pTGI (converted)): 17 µM | GI50 (MDA-MB-435): 1.02 µM | CC50 (MDA-MB-435; [9]): 91.2 µM | TGI (MDA-MB-435; read-out: pTGI (converted)): 20.9 µM | GI50 (ACHN): 1 µM | LC50 (concentration killing 50% of cells) (ACHN): > 100 µM | TGI (ACHN; read-out: pTGI (converted)): 87.1 µM | GI50 (MDA-MB-468): 1.23 µM | LC50 (MDA-MB-468): > 100 µM | GI50 ([7]; UACC-62): 0.355 µM | CC50 ([7]; UACC-62, read-out: pLC50 (the source's name) (converted)): 23.4 µM | TGI ([7]; UACC-62, read-out: pTGI (converted)): 2.19 µM | GI50 (COLO 205): 1.38 µM | CC50 (COLO 205; [9]): 6.61 µM | TGI (COLO 205; read-out: pTGI (converted)): 3.02 µM | GI50 ([8]; UO-31): 0.501 µM | LC50 ([8]; UO-31): > 100 µM | TGI ([8]; UO-31, read-out: pTGI (converted)): 3.02 µM | GI50 (SF-539): 0.214 µM | CC50 (SF-539; [9]): 57.5 µM | TGI (SF-539; read-out: pTGI (converted)): 5.5 µM | GI50 (SNB-75): 0.363 µM | CC50 (SNB-75; [9]): > 100 µM | TGI (SNB-75; read-out: pTGI (converted)): 11.5 µM | GI50 (HT-29): 1.26 µM | CC50 (HT-29; [9]): 43.7 µM | TGI (HT-29; read-out: pTGI (converted)): 5.62 µM | GI50 (A549): 1.91 µM | CC50 (A549; [9]): > 100 µM | TGI (A549; read-out: pTGI (converted)): > 100 µM | GI50 (MCF7): 1.51 µM | LC50 (MCF7): 66.1 µM | TGI (MCF7; read-out: pTGI (converted)): 14.5 µM | GI50 (SK-MEL-2): 0.851 µM | CC50 (SK-MEL-2; [9]): > 100 µM | TGI (SK-MEL-2; read-out: pTGI (converted)): 20.4 µM | GI50 (CCRF-CEM): 0.457 µM | CC50 (CCRF-CEM; [9]): > 100 µM | TGI (CCRF-CEM; read-out: pTGI (converted)): 9.33 µM | GI50 (U-251): 0.355 µM | CC50 (U-251; [9]): 69.2 µM | TGI (U-251; read-out: pTGI (converted)): 15.5 µM | GI50 (786-0): 0.214 µM | LC50 (concentration killing 50% of cells) (786-0): > 100 µM | TGI (786-0; read-out: pTGI (converted)): 2.4 µM | GI50 (MOLT-4): 0.437 µM | CC50 (MOLT-4; [9]): > 100 µM | TGI (MOLT-4; read-out: pTGI (converted)): 8.51 µM | GI50 (SK-OV-3): 2.57 µM | LC50 (SK-OV-3): > 100 µM | TGI (SK-OV-3; read-out: pTGI (converted)): > 100 µM | GI50 (CAKI-1): 0.692 µM | LC50 (CAKI-1): > 100 µM | TGI (CAKI-1; read-out: pTGI (converted)): 4.79 µM
